Measured values as given in ChEMBL document CHEMBL3808283, “Biological Characterization and in Vivo Assessment of the Activity of a New Synthetic Macrocyclic Antifungal Compound” (J Med Chem, 2016).
≈ marks a conversion by molar mass, not a printed value. Calls of active or inactive are those of the source. The rule behind the calls is not given here.

Tests used:
Candida albicans [1] = assay: Upregulation of IFU5 gene expression in Candida albicans SC5314 at 3 uM after 45 mins by microarray method relative to control; type: functional
Method in brief: (§1)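 Log-phase C. albicans SC5314 in liquid YEPD exposed to 3 µM final for 15 or 45 min; untreated controls taken at the same time points. Three biological replicates. RNA extracted by glass-bead/phenol-chloroform method and integrity checked. One-color Cy3-labeled cRNA (600 ng) hybridized 17 h at 65 °C to 8 × 15K arrays. Expression expressed as fold change versus control.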

Candida albicans [2] = assay: Upregulation of CDR1 gene expression in Candida albicans SC5314 at 3 uM after 15 to 45 mins by qRT-PCR method; type: functional, organism-based
Method in brief: (§2)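 Log-phase C. albicans treated at 3 µM. RNA extracted with glass-bead disruption, then DNase-treated (10 µg per preparation). Target gene CT values were normalized to an endogenous reference. Fold change calculated as mean normalized expression of samples relative to a selected control.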

Candida albicans [3] = assay: Upregulation of CDR2 gene expression in Candida albicans SC5314 at 3 uM after 15 to 45 mins by qRT-PCR method; type: functional, organism-based; method in brief: as §2
Candida albicans [4] = assay: Antifungal activity against fluconazole-susceptible Candida albicans ATCC 90028 in immunocompetent Balb/c mouse candidiasis model assessed as reduction in CFU count in kidney at 20 to 40 mg/kg/day, ip regime measured on day 7 post infection; type: functional, organism-based
Method in brief: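 Immunocompetent BALB/c mice, 10 per strain group, injected in the lateral tail vein with 7 × 10^4 CFU of C. albicans in 200 µL sterile saline. Compound given ip daily, 100 µL of 0.1 mg/mL in DMSO/PEG 400 2:1; fluconazole control ip at 8 mg/kg/day. On day 7, spleen and kidneys were excised, weighed and homogenized in saline, then plated on YPD agar for 2 days at 30 °C. Read-out CFU/g; Wilcoxon rank-sum test, P<0.05.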

Candida albicans [5] = assay: Antifungal activity against wild type Candida albicans CAF2-1 at 10 uM by serial dilution assay; type: functional, organism-based
Candida parapsilosis [6] = assay: Ratio of MIC at 24 hrs to MIC at 48 hrs for Candida parapsilosis 64E; type: functional
Method in brief: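 MICs by EUCAST broth microdilution, with the update for non-fermenting yeasts, incubated at 37 °C. Read at 24, 48 and 72 h as the lowest concentration preventing visible growth.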

Candida albicans [7] = assay: Antifungal activity against Candida albicans 53T up to 96 hrs by broth dilution assay; type: functional, organism-based
Cryptococcus neoformans [8] = assay: Antifungal activity against Cryptococcus neoformans up to 96 hrs by broth dilution assay; type: functional, organism-based
[9] = Antifungal activity against Geotrichum silvicola up to 96 hrs by broth dilution assay; type: functional
Candida albicans [10] = assay: Upregulation of CDR2 gene expression in Candida albicans SC5314 at 3 uM after 15 mins by microarray method relative to control; type: functional; method in brief: as §1
Candida albicans [11] = assay: Upregulation of orf19.3378 gene expression in Candida albicans SC5314 at 3 uM after 15 mins by microarray method relative to control; type: functional
Method in brief: (§3)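 Log-phase cultures in liquid YEPD were exposed to 3 µM compound (final) for 15 or 45 min, with untreated controls sampled at the same times, in three biological replicates. Total RNA was extracted by glass-bead/phenol-chloroform disruption and integrity-checked. One-color Cy3-labelled cRNA (600 ng) was hybridized for 17 h at 65 °C to 8 × 15K arrays, and fold change was taken versus control.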

Candida albicans [12] = assay: Upregulation of orf19.7336 gene expression in Candida albicans SC5314 at 3 uM after 15 mins by microarray method relative to control; type: functional; method in brief: as §3
Candida albicans [13] = assay: Upregulation of TAC1 gene expression in Candida albicans SC5314 at 3 uM after 15 mins by microarray method relative to control; type: functional; method in brief: as §1
Candida albicans [14] = assay: Upregulation of ERG2 gene expression in Candida albicans SC5314 at 3 uM after 15 mins by microarray method relative to control; type: functional; method in brief: as §1
Candida albicans [15] = assay: Upregulation of CRZ2 gene expression in Candida albicans SC5314 at 3 uM after 15 mins by microarray method relative to control; type: functional; method in brief: as §1
Candida albicans [16] = assay: Upregulation of orf19.6873.1 gene expression in Candida albicans SC5314 at 3 uM after 15 mins by microarray method relative to control; type: functional; method in brief: as §3
Candida albicans [17] = assay: Upregulation of LCB4 gene expression in Candida albicans SC5314 at 3 uM after 15 mins by microarray method relative to control; type: functional; method in brief: as §1
Candida albicans [18] = assay: Upregulation of orf19.4531 gene expression in Candida albicans SC5314 at 3 uM after 45 mins by microarray method relative to control; type: functional; method in brief: as §3
Candida albicans [19] = assay: Upregulation of CDR1 gene expression in Candida albicans SC5314 at 3 uM after 45 mins by microarray method relative to control; type: functional; method in brief: as §1
Candida albicans [20] = assay: Upregulation of FCR1 gene expression in Candida albicans SC5314 at 3 uM after 45 mins by microarray method relative to control; type: functional; method in brief: as §1
Candida albicans [21] = assay: Antifungal activity against Candida albicans ATCC 60193 measured at 72 hrs by broth dilution assay; type: functional; details: ATCC 60193, 72 h
Method in brief: (§4)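 EUCAST broth microdilution, including the update for non-fermenting yeasts (Cryptococcus, Geotrichum), on clinical and reference yeast isolates. Incubated at 37 °C and read at 24, 48 and 72 h. MIC taken as the lowest concentration with no visible growth. For Cryptococcus and Geotrichum, MICs were read only once growth was visible in the control row.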

Candida albicans [22] = assay: Antifungal activity against Candida albicans 53T measured at 72 hrs by broth dilution assay; type: functional; method in brief: as §4
Candida albicans [23] = assay: Antifungal activity against Candida albicans 15T measured at 24 hrs by broth dilution assay; type: functional; method in brief: as §4
Pichia kudriavzevii [24] = assay: Antifungal activity against Candida krusei ATCC 14243 measured at 72 hrs by broth dilution assay; type: functional; details: ATCC 14243, 72 h; method in brief: as §4
Candida parapsilosis [25] = assay: Antifungal activity against Candida parapsilosis 64E measured at 24 hrs by broth dilution assay; type: functional; details: Lodderomyces parapsilosis; method in brief: as §4
Candida parapsilosis [26] = assay: Antifungal activity against Candida parapsilosis 81E measured at 48 hrs by broth dilution assay; type: functional; details: Lodderomyces parapsilosis; method in brief: as §4
Candida tropicalis = assay: Antifungal activity against Candida tropicalis 86E measured at 72 hrs by broth dilution assay; type: functional; method in brief: as §4
Cryptococcus neoformans [27] = assay: Antifungal activity against Cryptococcus neoformans measured at 72 hrs by broth dilution assay; type: functional; method in brief: as §4
Magnusiomyces capitatus [28] = assay: Antifungal activity against Geotrichum capitatum measured at 48 hrs by broth dilution assay; type: functional; method in brief: as §4
Candida albicans [29] = assay: Fungicidal activity against Candida albicans ATCC 60193 at 5 uM up to 24 hrs by time kill assay relative to control; type: functional
Method in brief: (§5)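 EUCAST broth microdilution at 37 °C. From wells at MIC, 2×, 4× and 8× MIC, 10 µL aliquots were taken, serially 10-fold diluted in saline and plated on Sabouraud dextrose agar. Plates were incubated at 37 °C for 24/48 h, and 48 h for Cryptococcus and Geotrichum. Done in duplicate, detection limit 10 CFU/mL. A drop of at least 3 Log10 CFU/mL from the initial inoculum in 24 h counts as fungicidal; a smaller drop counts as fungistatic.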

Magnusiomyces capitatus [30] = assay: Fungicidal activity against Geotrichum capitatum at 40 uM measured at 48 hrs by time kill assay; type: functional; method in brief: as §5
Pichia kudriavzevii [31] = assay: Fungicidal activity against Candida krusei ATCC 14243 assessed as reduction in CFU at 80 uM measured at 24 hrs by time kill assay relative to control; type: functional; details: ATCC 14243, 24 h; method in brief: as §5

With `C/C=C/CNC(=N)NCCCCCCCCN1CCCCCCCCNC(=N)NC1=O` the “fold change (FC)” value (Candida albicans [1]) was 2.58, the Activity (Candida albicans [2]) was “Active” and the Activity (Candida albicans [3]) was “Active”. For the same compound, the Activity (Candida albicans [4]) was “Active”, the Activity (Candida albicans [5]) was “Active” and the Ratio (Candida parapsilosis [6]) was 2. The Activity (Candida albicans [7]) was “Active”, the Activity (Cryptococcus neoformans [8]) was “Active” and the Activity [9] was “Active”. For the same compound, the “fold change (FC)” value (Candida albicans [10]) was 71.84, the “fold change (FC)” value (Candida albicans [11]) was 5.32 and the “fold change (FC)” value (Candida albicans [12]) was 2.8. The “fold change (FC)” value (Candida albicans [13]) was 2.79, the “fold change (FC)” value (Candida albicans [14]) was 2.61 and the “fold change (FC)” value (Candida albicans [15]) was 2.28. For the same compound, the “fold change (FC)” value (Candida albicans [16]) was 2.16, the “fold change (FC)” value (Candida albicans [17]) was 2.04 and the “fold change (FC)” value (Candida albicans [18]) was 21.54. The “fold change (FC)” value (Candida albicans [19]) was 3.75, the “fold change (FC)” value (Candida albicans [20]) was 5.88 and the MIC (Candida albicans [21]) was 5 µM (≈ 2.18 µg/mL). It also gave an MIC (Candida albicans [22]) of 5 µM (≈ 2.18 µg/mL), an MIC (Candida albicans [23]) of 5 µM (≈ 2.18 µg/mL) and an MIC (Pichia kudriavzevii [24]) of 80 µM (≈ 34.9 µg/mL). The MIC (Candida parapsilosis [25]) was 20 µM (≈ 8.71 µg/mL), the MIC (Candida parapsilosis [26]) was 40 µM (≈ 17.4 µg/mL) and the MIC (Candida tropicalis) was 5 µM (≈ 2.18 µg/mL). The MIC (Cryptococcus neoformans [27]) was 20 µM (≈ 8.71 µg/mL), the MIC (Magnusiomyces capitatus [28]) was 10 µM (≈ 4.36 µg/mL) and the Activity (Candida albicans [29]) was 99.9%. For the same compound, the Activity (Magnusiomyces capitatus [30]) was “Active” and the inhibition at 80 µM (Pichia kudriavzevii [31]) was 99.9%.
